Converted amounts (≈) assume the structure as drawn. The source made the active and inactive calls. The calls are words filed in the database; no cut-off is given here.
Experiments:
[1] = system: RAW264.7; assay: Anti-inflammatory activity in mouse RAW264.7 cells assessed as inhibition of LPS-induced NO production by measuring remaining NO level at 20 ug/ml after 22 hrs by Griess assay relative to control; assay type: functional
In short: (§1)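 RAW 264.7 cells seeded at 2×10^5/well, grown 24 h at 37 °C in 5% CO2, washed twice with PBS, given fresh medium, then exposed to LPS 1 µg/mL with or without test compound for 22 h. Nitrite in the medium read by Griess reagent at 540 nm against a sodium nitrite standard curve. IC50 obtained by nonlinear regression of % inhibition vs concentration. Means ± SD of three independent experiments.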

[2] = system: RAW264.7; assay: Anti-inflammatory activity in mouse RAW264.7 cells assessed as inhibition of LPS-induced NO production by measuring […] level at 20 ug/ml after 22 hrs by Griess assay (reference value: 25.31 uM); assay type: functional; in short: as §1
[3] = Cytotoxicity against mouse RAW264.7 cells assessed as survival up to 20 ug/ml after 22 hrs by MTT assay relative to control; assay type: cell-based; conditions: read-out: Survival
In short: (§2)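 RAW 264.7 cells were grown in DMEM with 10% heat-inactivated FBS at 37 °C and 5% CO₂, then plated at 2×10^5 per well for 24 h. After washing, cells received 1 µg/mL LPS with or without compound (up to 40 µg/mL) for 22 h. After the Griess read, MTT (final 500 µg/mL) was added for 3 h at 37 °C. Formazan was dissolved in DMSO and read at 570 nm, giving % survival versus control.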

[4] = system: RAW264.7; assay: Downregulation of IKKbeta level in LPS-stimulated mouse RAW264.7 cells up to 20 ug/ml preincubated with cells followed by LPS stimulation for 16 hrs by Western blot analysis; assay type: functional, cell-based
In short: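 RAW 264.7 cells pretreated with a range of compound concentrations, then stimulated with LPS 1 µg/mL for 16 h. IKK protein analysed by western blotting.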

[5] = system: RAW264.7; assay: Downregulation of IkB-alpha level in LPS-stimulated mouse RAW264.7 cells up to 20 ug/ml preincubated with cells followed by LPS stimulation for 30 mins by Western blot analysis; assay type: functional, cell-based
In short: (§3)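 Pretreatment with a range of compound concentrations for 30 min, then LPS 1 µg/mL for 30 min. IκBα, phospho-protein and related protein levels analysed by western blot.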

[6] = system: RAW264.7; assay: Downregulation of LPS-stimulated IL-1beta mRNA expression level in mouse RAW264.7 cells preincubated for 30 mins followed by LPS stimulation for 4 hrs by RT-PCR method; assay type: functional, cell-based
In short: (§4)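 Cells pretreated with compound for 30 min, then stimulated with LPS 1 µg/mL for 4 h. Total RNA extracted and cytokine mRNA measured by real-time PCR. Means ± SD of triplicate tests.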

[7] = system: RAW264.7; assay: Downregulation of LPS-stimulated iNOS protein expression level in mouse RAW264.7 cells preincubated for 30 mins followed by LPS stimulation for 16 hrs by Western blot analysis; assay type: functional, cell-based
In short: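 Cells pretreated with a range of compound concentrations for 30 min, then stimulated with LPS 1 µg/mL for 16 h. iNOS protein analysed by western blot.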

[8] = system: RAW264.7; assay: Downregulation of IFN-beta mRNA level in LPS-stimulated mouse RAW264.7 cells up to 20 ug/ml preincubated with cells followed by LPS stimulation for 4 hrs by RT-PCR method; assay type: functional, cell-based; in short: as §4
[9] = Cytotoxicity against mouse RAW264.7 cells assessed as survival at 40 ug/ml after 22 hrs by MTT assay relative to control; assay type: cell-based; conditions: read-out: Survival; in short: as §2
[10] = system: RAW264.7; assay: Downregulation of LPS-stimulated iNOS mRNA expression level in mouse RAW264.7 cells preincubated for 30 mins followed by LPS stimulation for 4 hrs by RT-PCR method; assay type: functional, cell-based
[11] = system: RAW264.7; assay: Downregulation of LPS-stimulated TNF-alpha protein expression level in mouse RAW264.7 cells up to 20 ug/ml preincubated for 30 mins followed by LPS stimulation for 4 hrs by Western blot analysis; assay type: functional, cell-based
In short: (§5)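 RAW 264.7 cells pretreated with a range of compound concentrations for 30 min, then stimulated with LPS 1 µg/mL for 4 h. Total protein extracted and cytokine levels analysed by western blotting.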

[12] = system: RAW264.7; assay: Downregulation of LPS-stimulated IL-1beta protein expression level in mouse RAW264.7 cells up to 20 ug/ml preincubated for 30 mins followed by LPS stimulation for 4 hrs by Western blot analysis; assay type: functional, cell-based; in short: as §5
[13] = organism: Mus musculus; assay: Inhibition of IkB kinase in LPS-stimulated mouse RAW264.7 cells assessed as reduction in IkB-alpha phosphorylation up to 20 ug/ml preincubated with cells followed by LPS stimulation for 30 mins by Western blot analysis; in short: as §3
[14] = biological target: T1, Interferon regulatory factor 3 (Mus musculus) (UniProt P70671); assay: Inhibition of LPS-stimulated IRF-3 phosphorylation at Ser-396 residue in mouse RAW264.7 cells up to 20 ug/ml preincubated for 30 mins followed by LPS stimulation for 30 mins by Western blot analysis; assay type: cell-based; in short: as §3
T1 sequence (whole entry): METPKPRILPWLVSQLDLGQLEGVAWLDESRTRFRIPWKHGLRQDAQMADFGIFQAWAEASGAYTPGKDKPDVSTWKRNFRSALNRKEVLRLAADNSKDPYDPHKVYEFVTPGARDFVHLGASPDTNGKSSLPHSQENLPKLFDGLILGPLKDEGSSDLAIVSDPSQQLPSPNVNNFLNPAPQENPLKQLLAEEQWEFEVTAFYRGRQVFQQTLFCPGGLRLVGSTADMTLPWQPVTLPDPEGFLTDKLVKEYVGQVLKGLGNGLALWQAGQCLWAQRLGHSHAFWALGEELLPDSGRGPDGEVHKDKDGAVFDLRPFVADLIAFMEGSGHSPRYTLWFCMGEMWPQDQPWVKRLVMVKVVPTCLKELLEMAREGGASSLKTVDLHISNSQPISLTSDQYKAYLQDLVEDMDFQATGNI

[15] = system: RAW264.7; assay: Anti-inflammatory activity in mouse RAW264.7 cells assessed as inhibition of LPS-induced NO production after 22 hrs by Griess assay; assay type: functional, cell-based; in short: as §1
[16] = system: RAW264.7; assay: Upregulation of HO-1 protein level in LPS-stimulated mouse RAW264.7 cells at 20 ug/ml preincubated for 30 mins followed by LPS stimulation for 16 hrs by Western blot method; assay type: functional, cell-based
In short: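 RAW 264.7 cells pretreated with compound for 30 min, then stimulated with LPS 1 µg/mL for 16 h. HO-1 protein measured by western blotting.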

[17] = organism: Mus musculus; assay: Inhibition of NF-kB transcriptional activity in LPS-stimulated mouse RAW264.7 cells up to 20 ug/ml preincubated for 2 hrs followed by LPS stimulation for 16 hrs by SEAP reporter gene assay
In short: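 RAW-SEAP cells cultured 24 h, pretreated with compound for 2 h, then given LPS 1 µg/mL for 16 h. Supernatants heated at 65 °C for 5 min and reacted with buffer (2 M diethanolamine, 1 mM MgCl2, 500 µM MUP) in the dark at 37 °C for 1 h. Fluorescence read at ex 360/em 449 nm, normalized to protein, expressed relative to vehicle control without LPS.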

[18] = system: RAW264.7; assay: Anti-inflammatory activity in mouse RAW264.7 cells assessed as inhibition of LPS-induced NO production by measuring remaining NO level at 50 uM after 22 hrs by Griess assay relative to control; assay type: functional; in short: as §1
[19] = system: RAW264.7; assay: Anti-inflammatory activity in mouse RAW264.7 cells assessed as inhibition of LPS-induced NO production by measuring […] level at 50 uM after 22 hrs by Griess assay (reference value: 25.31 uM); assay type: functional; in short: as §1
[20] = system: RAW264.7; assay: Anti-inflammatory activity in mouse RAW264.7 cells assessed as inhibition of LPS-induced NO production at 50 uM after 22 hrs by Griess assay relative to control; assay type: functional; conditions: RAW264.7, 22 h; in short: as §1

SMILES | Activity [1] [%] | Activity [2] [µM] | further results
O=C1c2cc(O)cc(O)c2C(=O)N1Cc1ccc(Br)cc1 | 32.4 | 8.04 | –
CCCCCN1C(=O)c2cc(O)cc(O)c2C1=O | 45.5 | 11.3 | –
COc1cc(OC)c2c(c1)C(=O)N(Cc1ccc(Br)cc1)C2=O | 81.1 | 20.16 | –
COc1cc(OC)c2c(c1)C(=O)N(Cc1cccc(C)c1)C2=O | 74.2 | 18.43 | –
O=C1c2cc(O)cc(O)c2C(=O)N1Cc1ccccc1Br | 38.8 | 9.65 | –
CCCCCCCN1C(=O)c2cc(OC)cc(OC)c2C1=O | 84.5 | 20.99 | –
CCN1C(=O)c2cc(OC)cc(OC)c2C1=O | 43.5 | 10.81 | –
COc1cc(OC)c2c(c1)C(=O)N(CCOC(=O)CCl)C2=O | 48.9 | 12.14 | –
CCCN1C(=O)c2cc(OC)cc(OC)c2C1=O | 93.5 | 23.24 | –
Cc1cccc(CN2C(=O)c3cc(O)cc(O)c3C2=O)c1 | 41.7 | 10.36 | –
COc1cc(OC)c2c(c1)C(=O)N(Cc1ccccc1F)C2=O | 75.9 | 18.87 | –
CCCCCCN1C(=O)c2cc(OC)cc(OC)c2C1=O | 92.6 | 23.01 | –
COc1cc(OC)c2c(c1)C(=O)N(CC(C)C)C2=O | 86.3 | 21.45 | –
CC(C)CN1C(=O)c2cc(O)cc(O)c2C1=O | 84.8 | 21.07 | –
COc1cc(OC)c2c(c1)C(=O)N(Cc1ccccc1Br)C2=O | 83.7 | 20.79 | –
COc1cc(OC)c2c(c1)C(=O)N(CCO)C2=O | 99.8 | 24.8 | –

SMILES | Activity [1] [%] | Activity [2] [µM] | further results
O=C1c2cc(O)cc(O)c2C(=O)N1Cc1ccccc1F | 47.3 | 11.76 | –
CCCCCN1C(=O)c2cc(OC)cc(OC)c2C1=O | 74.8 | 18.6 | –
CCN1C(=O)c2cc(O)cc(O)c2C1=O | 85 | 21.12 | –
CCCCN1C(=O)c2cc(O)cc(O)c2C1=O | 73.4 | 18.24 | –
CCCCCCCN1C(=O)c2cc(O)cc(O)c2C1=O | 2.9 | 0.72 | viability at 22 h [3]: > 95%; Activity [4]: Active; Activity [5]: Active; Activity [6]: Dose-dependent effect; Activity [7]: Dose-dependent effect; Activity [8]: Active; viability at 22 h, 40 ug/ml [9]: 17%; Activity [10]: Dose-dependent effect; Activity [11]: Active; Activity [12]: Active; inhibition [13]: Active; inhibition [14]: Active; inhibition [15]: Dose-dependent effect; IC50 ([15]; RAW264.7, 22 h): 8.7 µg/mL (≈ 31.4 µM); Activity [16]: Active; inhibition [17]: Active
COc1cc(OC)c2c(c1)C(=O)N(Cc1cccc(F)c1)C2=O | 75.1 | 18.65 | –
CC1CCN=C(N)S1.Cl (centres undefined) | – | – | Activity [18]: 2%; Activity [19]: 0.5 µM; inhibition at 50 µM [20]: 98%
COc1cc(OC)c2c(c1)C(=O)N(CCOC(C)=O)C2=O | 97.1 | 24.13 | –
COc1cc(OC)c2c(c1)C(=O)N(C(C)C)C2=O | 97.9 | 24.34 | –
CCC(=O)OCCN1C(=O)c2cc(OC)cc(OC)c2C1=O | 101.9 | 25.31 | –
CC(C)N1C(=O)c2cc(O)cc(O)c2C1=O | 82.4 | 20.47 | –
CCCCCCN1C(=O)c2cc(O)cc(O)c2C1=O | 8 | 1.98 | –
O=C1c2cc(O)cc(O)c2C(=O)N1Cc1cccc(F)c1 | 42.1 | 10.46 | –
CCCCN1C(=O)c2cc(OC)cc(OC)c2C1=O | 79.3 | 19.7 | –
CCCN1C(=O)c2cc(O)cc(O)c2C1=O | 83.3 | 20.71 | –

Source: ChEMBL document CHEMBL4020752, “Synthesis and biological activity of new phthalimides as potential anti-inflammatory agents” (Bioorg Med Chem, 2017)
